In brackets after ≈: the same amount, converted by molar mass. Activity calls are given as the source filed them. No cut-off for these calls is given here.
Columns and labels:
[1] = target: T1, Quinolone resistance protein NorA (Staphylococcus aureus) (UniProt P0A0J7); assay: Inhibition of NorA in Staphylococcus aureus 1199B assessed as inhibition of ethidium bromide efflux at 50 uM by fluorimetry
T1 sequence (whole entry): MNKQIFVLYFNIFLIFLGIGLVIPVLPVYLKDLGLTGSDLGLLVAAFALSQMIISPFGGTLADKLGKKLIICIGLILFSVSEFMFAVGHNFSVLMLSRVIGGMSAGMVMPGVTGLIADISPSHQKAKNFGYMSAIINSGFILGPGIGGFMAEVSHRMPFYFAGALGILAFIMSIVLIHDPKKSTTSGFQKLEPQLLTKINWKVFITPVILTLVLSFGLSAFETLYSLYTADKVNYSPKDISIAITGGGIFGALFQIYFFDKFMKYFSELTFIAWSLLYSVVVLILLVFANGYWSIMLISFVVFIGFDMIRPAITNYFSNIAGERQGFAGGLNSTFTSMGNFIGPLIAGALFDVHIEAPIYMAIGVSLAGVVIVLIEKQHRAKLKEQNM
How it was run: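 Fluorometric measurement of EtBr loss from norA-overexpressing SA-1199B, with compounds screened at 50 μM. Performed in duplicate; value is mean total efflux over a 5 min time course, expressed as percent inhibition.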

Staphylococcus aureus [2] = assay: Antibacterial activity against NorA-expressing Staphylococcus aureus 1199B by M7-A7 CLSI microdilution method; type: functional
Staphylococcus aureus [3] = assay: Antibacterial activity against wild-type Staphylococcus aureus ATCC 25923 by M7-A7 CLSI microdilution method; type: functional
Staphylococcus aureus [4] = assay: Antibacterial activity against Staphylococcus aureus K1902 bearing norA-deficient mutation by M7-A7 CLSI microdilution method; type: functional
Staphylococcus aureus [5] = assay: Antibacterial activity against Staphylococcus aureus K2378 bearing norA++ efficient mutation by M7-A7 CLSI microdilution method; type: functional
Staphylococcus aureus [6] = assay: Antibacterial activity against wild-type norA expressing Staphylococcus aureus 1199 by M7-A7 CLSI microdilution method; type: functional
Staphylococcus aureus [7] = assay: Antibacterial activity against Staphylococcus aureus 1199B norA++ and A116E GrlA mutation by M7-A7 CLSI microdilution method; type: functional
Staphylococcus aureus [8] = assay: Potentiation of ciprofloxacin-antibacterial activity against wild-type Staphylococcus aureus ATCC 25923 assessed as reduction in ciprofloxacin MIC by M7-A7 CLSI microdilution method; type: functional, organism-based
[9] = target: T1, Quinolone resistance protein NorA (Staphylococcus aureus); assay: Inhibition of NorA in Staphylococcus aureus K2378 bearing norA++ efficient mutation assessed as reduction in ciprofloxacin MIC at 6.25 ug/mL
[10] = target: T1, Quinolone resistance protein NorA (Staphylococcus aureus); assay: Inhibition of wild-type norA expressing Staphylococcus aureus 1199 assessed as reduction in ciprofloxacin MIC
[11] = target: T1, Quinolone resistance protein NorA (Staphylococcus aureus); assay: Inhibition of NorA in Staphylococcus aureus 1199B norA++ and A116E GrlA mutation assessed as reduction in ciprofloxacin MIC at >=12.5 ug/mL
[12] = target: T2, Quinolone resistance protein NorA (Staphylococcus aureus, UniProt P0A0J7); assay: Inhibition of NorA in Staphylococcus aureus 1199B assessed as inhibition of ethidium bromide efflux dose response curve based fluorometric assay
T2 sequence (P0A0J7 whole entry): T1 sequence (whole entry)
How it was run: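 Fluorometric EtBr efflux (loss of EtBr) from S. aureus SA-1199B (norA-overexpressing); dose-response curves built to assess activity at concentrations below the 50 μM screening level; duplicate experiments, result expressed as mean total efflux over a 5 min time course; IC50 derived from the curves.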

Staphylococcus aureus [13] = assay: Potentiation of ciprofloxacin-antibacterial activity against Staphylococcus aureus K1902 bearing norA-deficient mutation assessed as reduction in ciprofloxacin MIC at 0.78 ug/mL by M7-A7 CLSI microdilution method; type: functional
Staphylococcus aureus [14] = assay: Potentiation of ciprofloxacin-antibacterial activity against Staphylococcus aureus K1902 bearing norA-deficient mutation assessed as reduction in ciprofloxacin MIC at >25 ug/mL by M7-A7 CLSI microdilution method; type: functional
[15] = target: T1, Quinolone resistance protein NorA (Staphylococcus aureus); assay: Inhibition of NorA in Staphylococcus aureus K2378 bearing norA++ efficient mutation assessed as reduction in ciprofloxacin MIC at 3.13 ug/mL
[16] = target: T1, Quinolone resistance protein NorA (Staphylococcus aureus); assay: Inhibition of NorA in Staphylococcus aureus 1199B norA++ and A116E GrlA mutation assessed as reduction in ciprofloxacin MIC at >12.5 ug/mL
[17] = target: T1, Quinolone resistance protein NorA (Staphylococcus aureus); assay: Inhibition of NorA in Staphylococcus aureus 1199B norA++ and A116E GrlA mutation assessed as reduction in ciprofloxacin MIC at 100 ug/mL
[18] = target: T1, Quinolone resistance protein NorA (Staphylococcus aureus); assay: Inhibition of NorA in Staphylococcus aureus K2378 bearing norA++ efficient mutation assessed as reduction in ciprofloxacin MIC at 12.5 ug/mL
[19] = target: T1, Quinolone resistance protein NorA (Staphylococcus aureus); settings: 1199B, 25 ug/mL
[20] = target: T1, Quinolone resistance protein NorA (Staphylococcus aureus); assay: Inhibition of NorA in Staphylococcus aureus 1199B norA++ and A116E GrlA mutation assessed as reduction in ciprofloxacin MIC at 50 ug/mL
[21] = target: T1, Quinolone resistance protein NorA (Staphylococcus aureus); assay: Inhibition of NorA in Staphylococcus aureus K2378 bearing norA++ efficient mutation assessed as reduction in ciprofloxacin MIC at 1.56 ug/mL

| inhibition [1] [%] | SMILES | MIC (Staphylococcus aureus [2]) [µM] | MIC (Staphylococcus aureus [3]) [µg/mL] | MIC (Staphylococcus aureus [4]) [µg/mL] | MIC (Staphylococcus aureus [5]) [µg/mL] | MIC (Staphylococcus aureus [6]) [µg/mL] | MIC (Staphylococcus aureus [7]) [µg/mL] | Activity (Staphylococcus aureus [8]) | inhibition [10] | other results |
| --- | --- | --- | --- | --- | --- | --- | --- | --- | --- | --- |
| 63.7 | CCCOc1ccc(-c2cc(OC)c3ccccc3n2)cc1 |  |  |  |  |  |  |  |  |  |
| 0 | CCCOc1ccc(-c2cc(=O)c3cc(OC)c(OC)cc3n2C)cc1 |  |  |  |  |  |  |  |  |  |
| 0 | CCCOc1ccc(-c2cc(O)c3ccccc3n2)cc1 |  |  |  |  |  |  |  |  |  |
| 0 | Cn1c(-c2ccc(OCCN3CCOCC3)cc2)cc(=O)c2ccccc21 |  |  |  |  |  |  |  |  |  |
|  | CCCOc1ccc(-c2cc(OCCN3CCCCC3)c3ccccc3n2)cc1 | 256 (≈ 100 µg/mL) | 100 (≈ 256 µM) | 50 (≈ 128 µM) | 50 (≈ 128 µM) | 100 (≈ 256 µM) | 100 (≈ 256 µM) | inactive | inactive | fold change (FC) [9]: 16; fold change (FC) [11]: 16; IC50 [12]: 7 µM; fold change (FC) (Staphylococcus aureus [13]): 4; fold change (FC) (Staphylococcus aureus [14]): 8 |
| 0 | Cn1c(-c2ccc(O)cc2)cc(=O)c2ccccc21 |  |  |  |  |  |  |  |  |  |
| 33.9 | CCCOc1ccc(-c2cc(=O)c3ccccc3n2C)cc1 |  |  |  |  |  |  |  |  |  |
|  | CCCOc1ccc(-c2cc(OCCN(CC)CC)c3ccccc3n2)cc1 | > 241 | 100 (≈ 264 µM) | 50 (≈ 132 µM) | 50 (≈ 132 µM) | > 100 | > 100 | inactive | inactive | fold change (FC) [15]: 16; fold change (FC) [16]: 8; IC50 [12]: 7 µM; fold change (FC) (Staphylococcus aureus [13]): 4; fold change (FC) (Staphylococcus aureus [14]): 8 |
|  | CCN(CC)CCOc1cc(-c2ccc(OCCN3CCCCC3)cc2)nc2ccccc12 | > 223 | 100 (≈ 223 µM) | 100 (≈ 223 µM) | 100 (≈ 223 µM) | > 100 | > 100 | inactive | inactive | inhibition [17]: inactive; fold change (FC) [18]: 4 |
|  | CCCOc1ccc(-c2cc(=O)c3ccccc3n2CCN2CCCCC2)cc1 | > 256 | > 100 | > 100 | > 100 | > 100 | > 100 | inactive | inactive | inhibition [20]: inactive; fold change (FC) [21]: 4 |
| 0 | Cn1c(-c2ccccc2)cc(=O)c2cc(O)c(O)cc21 |  |  |  |  |  |  |  |  |  |
| 0 | COc1cc2c(=O)cc(-c3ccc(O)cc3)n(C)c2cc1OC |  |  |  |  |  |  |  |  |  |
| 0 | COc1ccc(-c2cc(=O)c3ccccc3n2C)cc1 |  |  |  |  |  |  |  |  |  |
| 0 | Cn1c(-c2ccc(O)cc2)cc(=O)c2cc(O)c(O)cc21 |  |  |  |  |  |  |  |  |  |
|  | COC(=O)[C@H]1[C@H]2C[C@@H]3c4[nH]c5cc(OC)ccc5c4CCN3C[C@H]2C[C@@H](OC(=O)c2cc(OC)c(OC)c(OC)c2)[C@@H]1OC [RESERPINE] | > 164 | > 100 | > 100 | > 100 | > 100 | > 100 | inactive | inactive | IC50 [12]: 7 µM |

| SMILES | inhibition [1] [%] | MIC (Staphylococcus aureus [2]) [µM] | MIC (Staphylococcus aureus [3]) [µg/mL] | MIC (Staphylococcus aureus [4]) [µg/mL] | MIC (Staphylococcus aureus [5]) [µg/mL] | MIC (Staphylococcus aureus [6]) [µg/mL] | MIC (Staphylococcus aureus [7]) [µg/mL] | Activity (Staphylococcus aureus [8]) | inhibition [10] | other results |
| --- | --- | --- | --- | --- | --- | --- | --- | --- | --- | --- |
| Fc1ccc([C@@H]2CCNC[C@H]2COc2ccc3c(c2)OCO3)cc1 [PAROXETINE] | 89.7 | > 303 | > 100 | > 100 | 100 (≈ 304 µM) | > 100 | > 100 | inactive | inactive | IC50 [12]: 7 µM; inhibition [19]: inactive |

Reference: ChEMBL document CHEMBL1811797, “Evolution from a natural flavones nucleus to obtain 2-(4-Propoxyphenyl)quinoline derivatives as potent inhibitors of the S. aureus NorA efflux pump” (J Med Chem, 2011)
